Published values from different studies.
Protocols differ between the studies behind these lines. pIC50: −log10 of the molar value.
CYP2C9: Cytochrome P450 2C9 (CYP2C9, Homo sapiens, UniProt P11712)

Structure (SMILES)	tested on	test	test system	setting	endpoint	result
CSc1ccccc1C(=O)NCCn1cc(C(=O)NCc2cccc(C)n2)c(=O)c2cc3c(cc21)OCO3	CYP2C9	enzyme activity, inhibitor	human, liver microsomes	20 min, without NADPH, with preincubation	pIC50	< 4.00
OCc1ccc(-c2nn(Cc3ccccn3)c3ccccc23)o1	–	metabolic stability	rat, liver microsomes	1 µM, pH 7.4	half-life	11 min
CSc1ccccc1C(=O)NCCn1cc(C(=O)NCc2cccc(C)n2)c(=O)c2cc3c(cc21)OC(F)(F)O3	CYP2C9	enzyme activity, inhibitor	human, liver microsomes	20 min, without NADPH, with preincubation	pIC50	< 4.00
Cc1ccc(-c2nnc(N[C@@H](Cc3ccc(C#N)cc3)C(=O)N3CCc4ccccc43)o2)cc1	–	metabolic stability	rat, liver microsomes	10 µM, pH 7.4	half-life	14 min
CN(C)C(=O)c1cc2cnc(Nc3ccc(-c4ccc5c(=O)cc(N6CCOCC6)oc5c4)cc3)nc2n1C1CCCC1.Cl	–	–	BALB/c mouse, plasma	oral, 20 mg/kg	AUC(0-inf)	7810 ng·h/mL
COc1ccc(-c2coc3cc(O[C@@H]4O[C@H](CO)[C@@H](O)[C@H](O)[C@H]4O)ccc3c2=O)cc1O	CYP2C9	enzyme activity, inhibitor	human, liver microsomes	–	pIC50	< 3.70
N#Cc1ccc(C[C@H](NC(=O)c2cc3cc(F)ccc3[nH]2)C(=O)N2CCc3ccccc32)cc1	–	metabolic stability	rat, liver microsomes	10 µM, pH 7.4	half-life	76 min
OCc1ccc(-c2nn(Cc3ccccc3)c3ccccc23)o1	–	metabolic stability	rat, liver microsomes	–	half-life	5 min
CC(=O)O[C@@H]1[C@@H](O)[C@H](O[C@H]2CC[C@]34C[C@]35CC[C@]3(C)[C@@H]([C@@]6(C)CC[C@@H](C(C)(C)O)O6)[C@@H](O)C[C@@]3(C)[C@@H]5C[C@H](O[C@@H]3O[C@H](CO)[C@@H](O)[C@H](O)[C@H]3O)[C@H]4C2(C)C)OC[C@H]1O	CYP2C9	enzyme activity, inhibitor	human, liver microsomes	–	pIC50	< 3.70
